According to article PMC6679956 (Journal of medicinal chemistry, 2019):

Experiments:
[1] = Peptide helicity by CD spectroscopy; assay type: physicochemical
In short: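 Test peptides at 100 μM in 5 mM sodium phosphate, pH 7.4, equilibrated at 10, 15, 20, 25 and 30 °C. Spectra recorded from 180 to 260 nm: 0.1 nm step, 50 nm/s, five accumulations, 1 s response, 5 nm bandwidth, 0.1 cm path. α-Helical content calculated from previously reported equations. Triplicate analyses per peptide.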

m^7GDP-bound eIF4E = m^7GDP-bound eIF4E (Homo sapiens, UniProt P06730); test: SPR binding kinetics of peptides to immobilized eIF4E
Chain of m^7GDP-bound eIF4E (P06730 whole entry): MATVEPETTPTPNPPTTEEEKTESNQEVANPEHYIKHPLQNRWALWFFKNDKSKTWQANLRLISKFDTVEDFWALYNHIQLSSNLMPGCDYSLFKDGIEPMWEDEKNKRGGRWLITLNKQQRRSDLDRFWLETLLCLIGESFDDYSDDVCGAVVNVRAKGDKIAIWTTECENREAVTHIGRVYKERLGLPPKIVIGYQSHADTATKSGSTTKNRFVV

[2] = SPR, 25 °C, 1.0 M versus 225 mM salt

Compound: CC[C@H](C)[C@H](NC(=O)[C@H](CCCNC(=N)N)NC(=O)[C@@H](NC(=O)CNC(C)=O)[C@@H](C)O)C(=O)N[C@H](C(=O)N[C@@H](Cc1ccc(O)cc1)C(=O)N[C@@H](CC(=O)O)C(=O)N[C@@H](CCCNC(=N)N)C(=O)N[C@@H](CCCCN)C(=O)N[C@@H](Cc1ccccc1)C(=O)N[C@@H](CC(C)C)C(=O)N[C@@H](CCSC)C(=O)N[C@@H](CCC(=O)O)C(=O)N[C@@H](CS)C(=O)N[C@@H](CCCNC(=N)N)C(=O)N[C@@H](CC(N)=O)C(N)=O)[C@@H](C)CC [4E-BP1]
- helicity over the temperatures tested ([1]; 100 μM, 10 to 30 °C): 15–19%
- helicity in the presence of TFE ([1]; 5 mM sodium phosphate buffer pH 7.4, 25 °C, 100 μM peptide, with 2,2,2-trifluoroethanol): 37%

Compound: CC(=O)N[C@@H](CCCCN)C(=O)N[C@@H](CCCCN)C(=O)N[C@@H](CCCNC(=N)N)C(=O)N[C@@H](Cc1ccc(O)cc1)C(=O)N[C@@H](CC(=O)O)C(=O)N[C@@H](CCCNC(=N)N)C(=O)N[C@@H](CCC(=O)O)C(=O)N[C@@H](Cc1ccccc1)C(=O)N[C@@H](CC(C)C)C(=O)N[C@@H](CC(C)C)C(=O)NCC(=O)N[C@@H](Cc1ccccc1)C(=O)N[C@@H](CCC(N)=O)C(=O)N[C@@H](Cc1ccccc1)C(N)=O [eIF4G]
- kd with increasing salt concentration (m^7GDP-bound eIF4E; SPR, 25 °C, running buffer salt 225 to 1000 mM): 0.046 to 0.27 s⁻¹
- kinetic advantage (ka) of eIF4G peptide over both 4E-BP1 peptides (m^7GDP-bound eIF4E; SPR, at most temperatures, particularly the higher ones): ~ 2 fold

Compound: Ac-KKRYSREQLLGL-NH2 [Linear sTIP-04]
- fold decrease in Kd with increasing salt concentration (m^7GDP-bound eIF4E; [2]): 4 fold
- fold decrease in kd with increasing salt concentration (m^7GDP-bound eIF4E; [2]): 48 fold
- kon (m^7GDP-bound eIF4E; pH 7.5, read-out: association rate ka): 2e+06 ± 100000 M⁻¹ s⁻¹
- koff (m^7GDP-bound eIF4E; pH 7.5, read-out: dissociation rate kd): 0.123 ± 0.014 s⁻¹
